Results published in ChEMBL document CHEMBL1139946, “1-Aryl-4,6-dihydropyrazolo[4,3-d][1]benzazepin-5(1H)-ones: a new class of antiproliferative agents with selectivity for human leukemia and breast cancer cell lines” (Eur J Med Chem, 2007).

What was measured:
NCI-H460 = experiment: Antiproliferative activity against human NCI-H460 cells at 100 uM after 48 hrs relative to control; type: functional; conditions: NCI-H460, 48 h
How it was run: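 NCI three-cell-line prescreen (MCF7 breast, NCI-H460 non-small cell lung, SF-268 CNS). Cells inoculated and preincubated in microtiter plates, then exposed to test agent at 10^-4 M for 48 h. Alamar blue end-point read-out. Growth of treated cells expressed as percent of untreated control cells.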

[1] = biological target: T1, Ephrin type-B receptor 4 (Homo sapiens) (UniProt P54760); experiment: Inhibition of EphB4 at 10 uM
T1 sequence (whole entry): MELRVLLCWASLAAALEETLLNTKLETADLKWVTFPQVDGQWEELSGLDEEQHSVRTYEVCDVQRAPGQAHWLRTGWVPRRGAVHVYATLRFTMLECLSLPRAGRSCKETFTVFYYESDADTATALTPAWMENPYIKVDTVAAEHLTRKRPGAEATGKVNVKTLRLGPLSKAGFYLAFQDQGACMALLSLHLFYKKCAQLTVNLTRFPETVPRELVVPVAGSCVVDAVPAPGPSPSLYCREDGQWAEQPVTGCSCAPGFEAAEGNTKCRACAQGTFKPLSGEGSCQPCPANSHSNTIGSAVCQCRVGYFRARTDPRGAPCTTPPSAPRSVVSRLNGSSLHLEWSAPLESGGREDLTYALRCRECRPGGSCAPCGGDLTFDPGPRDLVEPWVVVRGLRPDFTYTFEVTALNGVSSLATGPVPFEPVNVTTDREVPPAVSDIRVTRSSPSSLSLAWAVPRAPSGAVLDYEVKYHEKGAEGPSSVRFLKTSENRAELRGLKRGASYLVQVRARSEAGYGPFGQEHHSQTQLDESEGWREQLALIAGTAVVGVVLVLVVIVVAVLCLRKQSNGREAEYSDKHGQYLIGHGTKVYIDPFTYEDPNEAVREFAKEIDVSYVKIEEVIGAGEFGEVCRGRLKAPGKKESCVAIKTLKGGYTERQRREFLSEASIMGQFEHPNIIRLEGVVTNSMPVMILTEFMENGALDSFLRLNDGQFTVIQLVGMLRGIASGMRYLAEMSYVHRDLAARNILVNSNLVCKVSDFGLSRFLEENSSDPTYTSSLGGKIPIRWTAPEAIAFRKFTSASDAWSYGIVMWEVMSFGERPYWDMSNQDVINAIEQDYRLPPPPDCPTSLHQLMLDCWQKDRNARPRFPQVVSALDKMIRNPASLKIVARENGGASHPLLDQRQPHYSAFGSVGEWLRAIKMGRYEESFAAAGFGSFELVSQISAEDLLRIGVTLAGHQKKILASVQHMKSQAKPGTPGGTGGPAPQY

[2] = biological target: Receptor tyrosine-protein kinase erbB-2 (Homo sapiens) (UniProt P04626); experiment: Inhibition of ERBB2 at 10 uM
[3] = biological target: Focal adhesion kinase 1 (Homo sapiens) (UniProt Q05397); experiment: Inhibition of FAK at 10 uM
[4] = biological target: Aurora kinase B (Homo sapiens) (UniProt Q96GD4); experiment: Inhibition of aurora B at 10 uM
Homo sapiens = species: Homo sapiens; experiment: Inhibition of CK2-alpha1 at 10 uM
[5] = biological target: Serine/threonine-protein kinase PLK1 (Homo sapiens) (UniProt P53350); experiment: Inhibition of PLK1 at 10 uM
[6] = biological target: T2, NUAK family SNF1-like kinase 1 (Homo sapiens) (UniProt O60285); experiment: Inhibition of ARK5 at 10 uM
T2 sequence (whole entry): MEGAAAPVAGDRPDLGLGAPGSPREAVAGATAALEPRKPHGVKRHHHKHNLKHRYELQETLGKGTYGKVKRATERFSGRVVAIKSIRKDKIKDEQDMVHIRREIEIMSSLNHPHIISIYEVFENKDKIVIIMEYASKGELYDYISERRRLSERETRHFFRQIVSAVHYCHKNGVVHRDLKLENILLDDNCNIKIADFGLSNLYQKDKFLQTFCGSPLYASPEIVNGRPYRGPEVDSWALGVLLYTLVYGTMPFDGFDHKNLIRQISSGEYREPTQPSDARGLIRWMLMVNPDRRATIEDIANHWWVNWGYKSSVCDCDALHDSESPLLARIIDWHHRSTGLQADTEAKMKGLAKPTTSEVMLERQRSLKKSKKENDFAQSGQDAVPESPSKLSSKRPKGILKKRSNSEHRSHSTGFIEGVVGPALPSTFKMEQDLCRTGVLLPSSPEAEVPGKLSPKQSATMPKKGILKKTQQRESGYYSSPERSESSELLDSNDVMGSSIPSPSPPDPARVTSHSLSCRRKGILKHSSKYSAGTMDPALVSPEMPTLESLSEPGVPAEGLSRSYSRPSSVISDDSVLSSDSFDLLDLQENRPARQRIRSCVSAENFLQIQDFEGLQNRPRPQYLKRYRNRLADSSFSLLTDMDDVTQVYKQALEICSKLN

[7] = biological target: T3, Serine/threonine-protein kinase PLK4 (Homo sapiens) (UniProt O00444); experiment: Inhibition of SAK at 10 uM
T3 sequence (whole entry): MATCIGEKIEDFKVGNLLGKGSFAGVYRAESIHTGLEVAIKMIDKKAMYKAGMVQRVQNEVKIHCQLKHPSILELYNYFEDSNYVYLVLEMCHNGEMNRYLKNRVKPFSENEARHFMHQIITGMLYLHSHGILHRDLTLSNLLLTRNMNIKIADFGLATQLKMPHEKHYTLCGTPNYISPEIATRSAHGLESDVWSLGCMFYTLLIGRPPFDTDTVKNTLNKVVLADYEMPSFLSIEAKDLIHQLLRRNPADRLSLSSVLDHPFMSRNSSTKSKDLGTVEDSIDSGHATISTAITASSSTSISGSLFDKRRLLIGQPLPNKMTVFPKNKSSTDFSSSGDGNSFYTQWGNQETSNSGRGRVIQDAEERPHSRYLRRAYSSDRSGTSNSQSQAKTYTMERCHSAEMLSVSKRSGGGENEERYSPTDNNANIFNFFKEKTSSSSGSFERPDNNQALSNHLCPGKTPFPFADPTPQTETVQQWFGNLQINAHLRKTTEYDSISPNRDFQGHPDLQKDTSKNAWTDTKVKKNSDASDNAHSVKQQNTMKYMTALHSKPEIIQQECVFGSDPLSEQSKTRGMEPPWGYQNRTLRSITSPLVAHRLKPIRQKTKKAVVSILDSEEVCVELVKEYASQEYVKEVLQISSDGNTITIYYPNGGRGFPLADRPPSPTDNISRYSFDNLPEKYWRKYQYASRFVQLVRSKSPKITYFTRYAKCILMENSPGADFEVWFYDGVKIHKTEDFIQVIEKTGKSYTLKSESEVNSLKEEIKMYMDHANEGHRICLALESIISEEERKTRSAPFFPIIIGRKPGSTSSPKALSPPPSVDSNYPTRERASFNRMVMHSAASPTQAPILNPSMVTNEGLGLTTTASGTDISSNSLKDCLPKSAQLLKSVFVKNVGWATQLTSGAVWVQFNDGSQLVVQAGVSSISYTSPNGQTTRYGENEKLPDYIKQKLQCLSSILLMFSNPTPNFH

Sequence of Serine/threonine-protein kinase PLK1 (Homo sapiens) (P53350 whole entry): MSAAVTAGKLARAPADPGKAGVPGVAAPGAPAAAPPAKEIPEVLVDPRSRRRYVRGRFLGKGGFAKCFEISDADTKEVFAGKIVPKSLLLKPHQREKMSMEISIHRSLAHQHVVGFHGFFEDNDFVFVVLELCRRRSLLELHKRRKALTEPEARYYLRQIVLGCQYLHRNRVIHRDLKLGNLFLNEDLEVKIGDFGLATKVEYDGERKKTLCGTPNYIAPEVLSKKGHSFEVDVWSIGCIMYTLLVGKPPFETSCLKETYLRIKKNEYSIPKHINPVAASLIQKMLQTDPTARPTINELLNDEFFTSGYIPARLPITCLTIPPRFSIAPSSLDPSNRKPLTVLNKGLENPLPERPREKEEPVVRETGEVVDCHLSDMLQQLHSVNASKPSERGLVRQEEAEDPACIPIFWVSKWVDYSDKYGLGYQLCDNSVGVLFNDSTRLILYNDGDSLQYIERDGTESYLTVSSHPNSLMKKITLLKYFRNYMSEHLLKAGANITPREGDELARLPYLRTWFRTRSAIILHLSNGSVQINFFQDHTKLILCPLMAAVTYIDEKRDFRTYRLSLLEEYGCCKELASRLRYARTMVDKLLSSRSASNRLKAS
Sequence of Focal adhesion kinase 1 (Homo sapiens) (Q05397 2-1052 limits assumed): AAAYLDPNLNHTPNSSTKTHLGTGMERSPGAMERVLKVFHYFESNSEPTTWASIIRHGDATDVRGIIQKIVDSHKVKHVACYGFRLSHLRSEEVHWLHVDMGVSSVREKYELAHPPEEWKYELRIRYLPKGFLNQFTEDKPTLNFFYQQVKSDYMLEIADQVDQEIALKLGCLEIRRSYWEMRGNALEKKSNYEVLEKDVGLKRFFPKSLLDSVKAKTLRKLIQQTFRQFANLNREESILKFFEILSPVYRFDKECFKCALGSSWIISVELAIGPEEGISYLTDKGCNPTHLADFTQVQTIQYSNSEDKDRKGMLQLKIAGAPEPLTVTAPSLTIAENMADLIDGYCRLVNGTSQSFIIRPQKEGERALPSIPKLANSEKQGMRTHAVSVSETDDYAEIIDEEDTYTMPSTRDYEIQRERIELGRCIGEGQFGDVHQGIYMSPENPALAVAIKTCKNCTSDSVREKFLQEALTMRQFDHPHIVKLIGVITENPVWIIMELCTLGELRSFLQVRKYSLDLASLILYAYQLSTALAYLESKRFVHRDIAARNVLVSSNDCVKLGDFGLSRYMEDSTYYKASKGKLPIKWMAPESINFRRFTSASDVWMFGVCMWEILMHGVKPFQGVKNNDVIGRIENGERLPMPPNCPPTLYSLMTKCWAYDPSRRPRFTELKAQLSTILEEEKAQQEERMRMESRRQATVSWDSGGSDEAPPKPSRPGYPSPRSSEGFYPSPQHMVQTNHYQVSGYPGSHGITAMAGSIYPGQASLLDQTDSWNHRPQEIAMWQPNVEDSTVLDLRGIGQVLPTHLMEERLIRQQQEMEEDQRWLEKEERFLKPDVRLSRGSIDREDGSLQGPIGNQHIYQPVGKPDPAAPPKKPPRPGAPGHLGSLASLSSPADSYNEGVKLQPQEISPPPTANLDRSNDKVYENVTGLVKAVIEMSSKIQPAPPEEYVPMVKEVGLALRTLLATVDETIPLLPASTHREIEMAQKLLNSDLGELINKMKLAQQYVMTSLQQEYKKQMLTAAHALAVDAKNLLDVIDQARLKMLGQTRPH
Sequence of Receptor tyrosine-protein kinase erbB-2 (Homo sapiens) (P04626 whole entry): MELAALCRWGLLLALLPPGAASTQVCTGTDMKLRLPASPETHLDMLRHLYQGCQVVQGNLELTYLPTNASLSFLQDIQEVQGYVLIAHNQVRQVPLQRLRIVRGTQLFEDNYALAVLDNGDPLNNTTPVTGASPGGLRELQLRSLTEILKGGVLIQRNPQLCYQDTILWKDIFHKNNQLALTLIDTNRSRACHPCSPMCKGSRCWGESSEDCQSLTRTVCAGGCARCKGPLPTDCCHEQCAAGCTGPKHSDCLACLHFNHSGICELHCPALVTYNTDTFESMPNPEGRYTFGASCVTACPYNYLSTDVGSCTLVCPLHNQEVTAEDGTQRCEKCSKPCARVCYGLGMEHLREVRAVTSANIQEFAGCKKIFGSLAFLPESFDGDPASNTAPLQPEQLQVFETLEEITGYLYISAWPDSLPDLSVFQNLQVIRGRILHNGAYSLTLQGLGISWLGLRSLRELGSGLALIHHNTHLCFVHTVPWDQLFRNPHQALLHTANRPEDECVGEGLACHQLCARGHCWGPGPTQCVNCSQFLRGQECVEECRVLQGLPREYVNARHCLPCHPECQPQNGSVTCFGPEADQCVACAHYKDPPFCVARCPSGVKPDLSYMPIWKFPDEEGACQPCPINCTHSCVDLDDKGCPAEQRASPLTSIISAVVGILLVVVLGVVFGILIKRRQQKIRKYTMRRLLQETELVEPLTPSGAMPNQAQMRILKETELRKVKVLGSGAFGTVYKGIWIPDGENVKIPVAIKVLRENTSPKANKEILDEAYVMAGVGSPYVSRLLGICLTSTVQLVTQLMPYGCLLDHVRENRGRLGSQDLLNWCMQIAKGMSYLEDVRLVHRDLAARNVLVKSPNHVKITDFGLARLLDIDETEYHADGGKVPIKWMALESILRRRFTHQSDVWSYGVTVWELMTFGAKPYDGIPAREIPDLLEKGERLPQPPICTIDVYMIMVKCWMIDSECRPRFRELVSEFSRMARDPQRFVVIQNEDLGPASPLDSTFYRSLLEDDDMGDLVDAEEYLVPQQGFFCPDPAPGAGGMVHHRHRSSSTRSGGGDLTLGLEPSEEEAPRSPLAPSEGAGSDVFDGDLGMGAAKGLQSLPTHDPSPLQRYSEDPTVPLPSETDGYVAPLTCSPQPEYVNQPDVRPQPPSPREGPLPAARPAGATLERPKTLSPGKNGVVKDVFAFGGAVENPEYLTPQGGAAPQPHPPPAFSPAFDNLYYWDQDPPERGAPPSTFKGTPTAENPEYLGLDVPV
Sequence of Aurora kinase B (Homo sapiens) (Q96GD4 whole entry): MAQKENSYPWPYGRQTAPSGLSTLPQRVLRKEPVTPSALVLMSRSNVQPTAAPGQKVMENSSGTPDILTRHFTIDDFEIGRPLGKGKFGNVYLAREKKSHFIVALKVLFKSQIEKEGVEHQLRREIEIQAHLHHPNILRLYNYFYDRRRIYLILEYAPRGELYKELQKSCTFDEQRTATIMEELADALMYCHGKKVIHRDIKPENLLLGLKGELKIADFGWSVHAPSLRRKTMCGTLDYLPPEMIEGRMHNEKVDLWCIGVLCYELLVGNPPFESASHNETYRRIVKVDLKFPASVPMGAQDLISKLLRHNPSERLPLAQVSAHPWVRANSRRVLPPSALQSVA

`O=C1Cc2cnn(-c3ccc([N+](=O)[O-])cc3)c2-c2ccccc2N1` gave a growth, % of control at 100 µM (NCI-H460) of 62%, an inhibition [1] of less than 40% and an inhibition [2] of less than 40%. It also gave an inhibition [3] of less than 40%, an inhibition [4] of less than 40% and an inhibition (Homo sapiens) of less than 40%. It also gave an inhibition [5] of less than 40%, an inhibition [6] of less than 40% and an inhibition [7] of less than 40%.

`O=C1Cc2cnn(-c3ccc(Cl)cc3)c2-c2ccccc2N1` showed a growth, % of control at 100 µM (NCI-H460) of 41%, an inhibition [1] of less than 40% and an inhibition [2] of less than 40%. The inhibition [3] was less than 40%, the inhibition [4] was less than 40% and the inhibition (Homo sapiens) was less than 40%. It also gave an inhibition [5] of less than 40%, an inhibition [6] of less than 40% and an inhibition [7] of less than 40%.

With `O=C1Cc2cnn(-c3ccc(Br)cc3)c2-c2ccccc2N1` the growth, % of control at 100 µM (NCI-H460) was 32%, the inhibition [1] was less than 40% and the inhibition [2] was less than 40%. It also gave an inhibition [3] of less than 40%, an inhibition [4] of less than 40% and an inhibition (Homo sapiens) of less than 40%. It also gave an inhibition [5] of less than 40%, an inhibition [6] of less than 40% and an inhibition [7] of less than 40%.

Work on `O=C1Cc2cnn(-c3ccccc3Br)c2-c2ccccc2N1` yielded a growth, % of control at 100 µM (NCI-H460) of 44%, an inhibition [1] of less than 40% and an inhibition [2] of less than 40%. It also gave an inhibition [3] of less than 40%, an inhibition [4] of less than 40% and an inhibition (Homo sapiens) of less than 40%. It also gave an inhibition [5] of less than 40%, an inhibition [6] of less than 40% and an inhibition [7] of less than 40%.

With `O=C1Cc2cnn(-c3ccccc3Cl)c2-c2ccccc2N1` the growth, % of control at 100 µM (NCI-H460) was 53%, the inhibition [1] was less than 40% and the inhibition [2] was less than 40%. The inhibition [3] was less than 40%, the inhibition [4] was less than 40% and the inhibition (Homo sapiens) was less than 40%. The inhibition [5] was less than 40%, the inhibition [6] was less than 40% and the inhibition [7] was less than 40%.

`O=C1Cc2cnn(-c3ccc(F)cc3F)c2-c2ccccc2N1` gave a growth, % of control at 100 µM (NCI-H460) of 41%, an inhibition [1] of less than 40% and an inhibition [2] of less than 40%. It also gave an inhibition [3] of less than 40%, an inhibition [4] of less than 40% and an inhibition (Homo sapiens) of less than 40%. It also gave an inhibition [5] of less than 40%, an inhibition [6] of less than 40% and an inhibition [7] of less than 40%.

In the case of `COc1ccc(-n2ncc3c2-c2ccccc2NC(=O)C3)cc1`, the growth, % of control at 100 µM (NCI-H460) is reported as 26%, the inhibition [1] is reported as less than 40% and the inhibition [2] is reported as less than 40%. The inhibition [3] was less than 40%, the inhibition [4] was less than 40% and the inhibition (Homo sapiens) was less than 40%. The inhibition [5] was less than 40%, the inhibition [6] was less than 40% and the inhibition [7] was less than 40%.

`Cc1ccc(-n2ncc3c2-c2ccccc2NC(=O)C3)cc1` gave a growth, % of control at 100 µM (NCI-H460) of 29%, an inhibition [1] of less than 40% and an inhibition [2] of less than 40%. For the same molecule, the inhibition [3] was less than 40%, the inhibition [4] was less than 40% and the inhibition (Homo sapiens) was less than 40%. The inhibition [5] was less than 40%, the inhibition [6] was less than 40% and the inhibition [7] was less than 40%.

For `CC(C)(C)c1ccc(-n2ncc3c2-c2ccccc2NC(=O)C3)cc1`, the growth, % of control at 100 µM (NCI-H460) was 11%, the inhibition [1] was less than 40% and the inhibition [2] was less than 40%. It also gave an inhibition [3] of less than 40%, an inhibition [4] of less than 40% and an inhibition (Homo sapiens) of less than 40%. For the same molecule, the inhibition [5] was less than 40%, the inhibition [6] was less than 40% and the inhibition [7] was less than 40%.

`O=C1Cc2cnn(-c3cc(Cl)cc(Cl)c3)c2-c2ccccc2N1` gave a growth, % of control at 100 µM (NCI-H460) of 21%, an inhibition [1] of less than 40% and an inhibition [2] of less than 40%. The inhibition [3] was less than 40%, the inhibition [4] was less than 40% and the inhibition (Homo sapiens) was less than 40%. It also gave an inhibition [5] of less than 40%, an inhibition [6] of less than 40% and an inhibition [7] of less than 40%.

Molecule `O=C1Cc2cnn(-c3ccccc3F)c2-c2ccccc2N1` has a growth, % of control at 100 µM (NCI-H460) of 49%, an inhibition [1] of less than 40% and an inhibition [2] of less than 40%. It also gave an inhibition [3] of less than 40%, an inhibition [4] of less than 40% and an inhibition (Homo sapiens) of less than 40%. The inhibition [5] was less than 40%, the inhibition [6] was less than 40% and the inhibition [7] was less than 40%.

Molecule `O=C1Cc2cnn(-c3ccc(C(F)(F)F)cc3)c2-c2ccccc2N1` has a growth, % of control at 100 µM (NCI-H460) of 28%, an inhibition [1] of less than 40% and an inhibition [2] of less than 40%. For the same molecule, the inhibition [3] was less than 40%, the inhibition [4] was less than 40% and the inhibition (Homo sapiens) was less than 40%. It also gave an inhibition [5] of less than 40%, an inhibition [6] of less than 40% and an inhibition [7] of less than 40%.

`O=C1Cc2cnn(-c3cccc(Cl)c3)c2-c2ccccc2N1` showed a growth, % of control at 100 µM (NCI-H460) of 39%, an inhibition [1] of less than 40% and an inhibition [2] of less than 40%. The inhibition [3] was less than 40%, the inhibition [4] was less than 40% and the inhibition (Homo sapiens) was less than 40%. It also gave an inhibition [5] of less than 40%, an inhibition [6] of less than 40% and an inhibition [7] of less than 40%.

`Cc1ccccc1-n1ncc2c1-c1ccccc1NC(=O)C2` was tested, and the growth, % of control at 100 µM (NCI-H460) was 49%, the inhibition [1] was less than 40% and the inhibition [2] was less than 40%. The inhibition [3] was less than 40%, the inhibition [4] was less than 40% and the inhibition (Homo sapiens) was less than 40%. It also gave an inhibition [5] of less than 40%, an inhibition [6] of less than 40% and an inhibition [7] of less than 40%.

`O=C1Cc2cnn(-c3ccccc3)c2-c2ccccc2N1` was tested, and the growth, % of control at 100 µM (NCI-H460) was 33%, the inhibition [1] was less than 40% and the inhibition [2] was less than 40%. It also gave an inhibition [3] of less than 40%, an inhibition [4] of less than 40% and an inhibition (Homo sapiens) of less than 40%. It also gave an inhibition [5] of less than 40%, an inhibition [6] of less than 40% and an inhibition [7] of less than 40%.
